Results published in ChEMBL document CHEMBL4689842, “EUbOPEN Chemogenomics Library wave 1” (2021).

Tested on: U2OS
Assay: Multiplex assay against U2OS
Type: toxicity, cell-based
Conditions: human
In short: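 Cells stained live at seeding with Hoechst33342, BioTracker Green Microtubule Cytoskeleton Dye, MitoTracker Red and Annexin V Alexa Fluor 680 were imaged on a CQ1 microscope at 37°C and 5% CO2 after compound addition. Their classification by CellPathfinder machine-learning gating ran from Hoechst high-intensity objects versus normal cells, to healthy, pyknosed or fragmented nuclei among normal cells, to mitotic or apoptotic among pyknosed cells. Tubulin, mitochondrial-mass and membrane-permeability phenotypes are per cents of healthy-nucleus cells.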

[1] = 12 h, 1 µM, compound concentration 1 uM, replicate 1
[2] = 12 h, 1 µM, compound concentration 1 uM, replicate 2
[3] = 12 h, 10 µM, compound concentration 10 uM, replicate 1
[4] = 12 h, 10 µM, compound concentration 10 uM, replicate 2
[5] = 24 h, 1 µM, compound concentration 1 uM, replicate 1
[6] = 24 h, 1 µM, compound concentration 1 uM, replicate 2
[7] = 24 h, 10 µM, compound concentration 10 uM, replicate 1
[8] = 24 h, 10 µM, compound concentration 10 uM, replicate 2
[9] = 48 h, 1 µM, compound concentration 1 uM, replicate 1
[10] = 48 h, 1 µM, compound concentration 1 uM, replicate 2
[11] = 48 h, 10 µM, compound concentration 10 uM, replicate 1
[12] = 48 h, 10 µM, compound concentration 10 uM, replicate 2

Q: Which results are given for `COC(=O)C1=C(C)NC(C)=C(C(=O)OCCCN2CCC(c3ccccc3)(c3ccccc3)CC2)[C@H]1c1cccc([N+](=O)[O-])c1` [NIGULDIPINE]?
A: Population Apoptotic (%) [1]: 64%; Population Fragmented Nuclei (%) [1]: 18%; Population Healthy Nuclei (%) [1]: 58%; Population Hoechst High Intensity Objects (%) [1]: 11%; Population Membrane Permeable-Phenotype (%) [1]: 53%; Population Mitochondria Different-Phenotype (%) [1]: 96%; Population Mitotic Cells (%) [1]: 36%; Population Normal (%) [1]: 88%; Population Pyknosed Nuclei (%) [1]: 23%; Population Tubulin-Different-Phenotype (%) [1]: 96%; Total Cell Count [1]: 893; Population Apoptotic (%) [2]: 91%; Population Fragmented Nuclei (%) [2]: 6%; Population Healthy Nuclei (%) [2]: 78%; Population Hoechst High Intensity Objects (%) [2]: 9%; Population Membrane Permeable-Phenotype (%) [2]: 66%; Population Mitochondria Different-Phenotype (%) [2]: 100%; Population Mitotic Cells (%) [2]: 8%; Population Normal (%) [2]: 90%; Population Pyknosed Nuclei (%) [2]: 15%; Population Tubulin-Different-Phenotype (%) [2]: 100%; Total Cell Count [2]: 945; Population Apoptotic (%) [3]: 73%; Population Fragmented Nuclei (%) [3]: 62%; Population Healthy Nuclei (%) [3]: 4%; Population Hoechst High Intensity Objects (%) [3]: 7%; Population Mitochondria Different-Phenotype (%) [3]: 100%; Population Mitotic Cells (%) [3]: 26%; Population Normal (%) [3]: 92%; Population Pyknosed Nuclei (%) [3]: 33%; Total Cell Count [3]: 122; Population Apoptotic (%) [4]: 76%; Population Fragmented Nuclei (%) [4]: 67%; Population Healthy Nuclei (%) [4]: 3%; Population Hoechst High Intensity Objects (%) [4]: 12%; Population Membrane Permeable-Phenotype (%) [4]: 100%; Population Mitochondria Different-Phenotype (%) [4]: 50%; Population Mitotic Cells (%) [4]: 23%; Population Normal (%) [4]: 87%; Population Pyknosed Nuclei (%) [4]: 29%; Population Tubulin-Different-Phenotype (%) [4]: 100%; Total Cell Count [4]: 87; Population Apoptotic (%) [5]: 76%; Population Fragmented Nuclei (%) [5]: 17%; Population Healthy Nuclei (%) [5]: 52%; Population Hoechst High Intensity Objects (%) [5]: 10%; Population Membrane Permeable-Phenotype (%) [5]: 76%; Population Mitochondria Different-Phenotype (%) [5]: 98%; Population Mitotic Cells (%) [5]: 23%; Population Normal (%) [5]: 89%; Population Pyknosed Nuclei (%) [5]: 30%; Total Cell Count [5]: 927; Population Apoptotic (%) [6]: 77%; Population Fragmented Nuclei (%) [6]: 7%; Population Healthy Nuclei (%) [6]: 65%; Population Hoechst High Intensity Objects (%) [6]: 5%; Population Membrane Permeable-Phenotype (%) [6]: 96%; Population Mitochondria Different-Phenotype (%) [6]: 100%; Population Mitotic Cells (%) [6]: 22%; Population Normal (%) [6]: 94%; Population Pyknosed Nuclei (%) [6]: 27%; Population Tubulin-Different-Phenotype (%) [6]: 100%; Total Cell Count [6]: 948; Population Apoptotic (%) [7]: 78%; Population Fragmented Nuclei (%) [7]: 69%; Population Healthy Nuclei (%) [7]: 2%; Population Hoechst High Intensity Objects (%) [7]: 14%; Population Membrane Permeable-Phenotype (%) [7]: 100%; Population Mitochondria Different-Phenotype (%) [7]: 100%; Population Mitotic Cells (%) [7]: 21%; Population Normal (%) [7]: 85%; Population Pyknosed Nuclei (%) [7]: 27%; Population Tubulin-Different-Phenotype (%) [7]: 100%; Total Cell Count [7]: 111; Population Apoptotic (%) [8]: 100%; Population Fragmented Nuclei (%) [8]: 40%; Population Healthy Nuclei (%) [8]: 25%; Population Hoechst High Intensity Objects (%) [8]: 11%; Population Mitotic Cells (%) [8]: 0%; Population Normal (%) [8]: 88%; Population Pyknosed Nuclei (%) [8]: 33%; Total Cell Count [8]: 85; Population Apoptotic (%) [9]: 78%; Population Fragmented Nuclei (%) [9]: 23%; Population Healthy Nuclei (%) [9]: 39%; Population Hoechst High Intensity Objects (%) [9]: 12%; Population Membrane Permeable-Phenotype (%) [9]: 82%; Population Mitochondria Different-Phenotype (%) [9]: 97%; Population Mitotic Cells (%) [9]: 21%; Population Normal (%) [9]: 87%; Population Pyknosed Nuclei (%) [9]: 36%; Population Tubulin-Different-Phenotype (%) [9]: 97%; Total Cell Count [9]: 922; Population Apoptotic (%) [10]: 85%; Population Fragmented Nuclei (%) [10]: 15%; Population Healthy Nuclei (%) [10]: 54%; Population Hoechst High Intensity Objects (%) [10]: 5%; Population Membrane Permeable-Phenotype (%) [10]: 92%; Population Mitochondria Different-Phenotype (%) [10]: 100%; Population Mitotic Cells (%) [10]: 14%; Population Normal (%) [10]: 94%; Population Pyknosed Nuclei (%) [10]: 30%; Population Tubulin-Different-Phenotype (%) [10]: 100%; Total Cell Count [10]: 932; Population Apoptotic (%) [11]: 81%; Population Fragmented Nuclei (%) [11]: 69%; Population Healthy Nuclei (%) [11]: 2%; Population Hoechst High Intensity Objects (%) [11]: 10%; Population Membrane Permeable-Phenotype (%) [11]: 100%; Population Mitochondria Different-Phenotype (%) [11]: 100%; Population Mitotic Cells (%) [11]: 18%; Population Normal (%) [11]: 89%; Population Pyknosed Nuclei (%) [11]: 28%; Population Tubulin-Different-Phenotype (%) [11]: 100%; Total Cell Count [11]: 116; Population Apoptotic (%) [12]: 100%; Population Fragmented Nuclei (%) [12]: 17%; Population Healthy Nuclei (%) [12]: 28%; Population Hoechst High Intensity Objects (%) [12]: 18%; Population Mitochondria Different-Phenotype (%) [12]: 93%; Population Mitotic Cells (%) [12]: 0%; Population Normal (%) [12]: 81%; Population Pyknosed Nuclei (%) [12]: 53%; Total Cell Count [12]: 97
